High-throughput results from PubChem.
Compounds with a hit are over-represented: about 3.5% of the library has one in this group of screens.
MrgX1 agonist – activates human MrgX1 receptor signaling; Q96LB2; AID 588627; MrgX1-HEK293 cells, Fluo-4 calcium fluorescence, agonist mode; stronger effect = higher value; 0.44% of 310,000 active; B-score at 10 µM;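 active = calcium response B-score plate-corrected fluorescence ratio at least 3 library SD, with starting fluorescence B-score inside 5 SD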
Target sequence (Q96LB2 whole entry, looked up): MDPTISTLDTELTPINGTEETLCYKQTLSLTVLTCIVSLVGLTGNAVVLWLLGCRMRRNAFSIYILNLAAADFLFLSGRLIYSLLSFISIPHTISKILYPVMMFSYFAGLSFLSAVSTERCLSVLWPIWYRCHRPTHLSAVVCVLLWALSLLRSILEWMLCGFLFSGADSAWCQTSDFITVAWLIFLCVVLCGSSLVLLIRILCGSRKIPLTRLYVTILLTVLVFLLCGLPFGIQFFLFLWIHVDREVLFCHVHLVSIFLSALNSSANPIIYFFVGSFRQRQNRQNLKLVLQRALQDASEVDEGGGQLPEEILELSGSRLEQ
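Material: MrgX1-expressing HEK293 cells / Dosing: compound as first of three additions / Incubation: overnight seeding, then 1 h dark dye loading / Signal: Fluo-4 NW calcium fluorescence / Evaluation: B-scored fluorescence response ratio / Benchmarks: positive and negative control wells on each plate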
MrgX1 antag – antagonists of human MrgX1 receptor | Q96LB2 | MRGX1-HEK293 calcium flux, Fluo-4, BAM8-22 antagonism; stronger effect = lower value | B-score at 10 µM | 1.3% of 310,000 active | AID 588676;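 active = calcium-response B-score plate-corrected more than 3 library SD below zero, starting fluorescence within 5 deviations, no agonist response on first addition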;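 note: peak minus trough fluorescence over baseline after final BAM8-22 challenge near maximal dose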
RGS4 pot – RGS4 potentiation or activation; HEK293 M3R/inducible RGS4, carbachol calcium flux Fluo4; stronger effect = lower value; 0.92% of 310,000 active; B-score at 10 µM;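 active = B-score of the integrated calcium signal more than 4 SD below the library mean, with starting fluorescence not abnormally high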;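 note: negative B-score means reduced calcium response which marks RGS4 activation or potentiation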
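Also added: carbachol at ECmax as muscarinic agonist stimulus; Assay system: HEK293 cells with stable M3R and inducible RGS4; Timing: overnight RGS4 induction, 30 min dye load 37 °C, 20 min compound RT; Measured by: Fluo4-AM (2 µM) calcium-flux fluorescence, kinetic read.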
MrgX1 PAM – allosterically activates human MrgX1 receptor signaling. MrgX1-HEK293, Fluo-4 calcium flux, FDSS; stronger effect = higher value. B-score at 10 µM. 0.63% of 310,000 active. AID 588675;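 active = plate-corrected calcium response at least 3 library SD above typical, normal starting fluorescence, not activating the receptor alone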;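 note: compound read alongside a low EC10 to EC30 dose of BAM8-22 agonist; peak minus trough fluorescence over baseline measured at the second addition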
RGS4 block – human RGS4 inhibition; B-score at 10 µM; P49798; HEK293 M3R/RGS4 inducible, Fluo-4 calcium flux; stronger effect = higher value; triggered by carbachol at its EC20; 0.45% of 310,000 active;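 active = B-score, a plate-corrected calcium signal, over three deviations above library mean, with baseline fluorescence within five deviations of library mean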;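 note: RGS4 expression induced by doxycycline in cells with stable M3 receptor; B-score is computed from the integrated fluorescence ratio over baseline after carbachol; higher B-score means a larger calcium signal and so more RGS4 inhibition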
Target sequence (P49798 whole entry, looked up): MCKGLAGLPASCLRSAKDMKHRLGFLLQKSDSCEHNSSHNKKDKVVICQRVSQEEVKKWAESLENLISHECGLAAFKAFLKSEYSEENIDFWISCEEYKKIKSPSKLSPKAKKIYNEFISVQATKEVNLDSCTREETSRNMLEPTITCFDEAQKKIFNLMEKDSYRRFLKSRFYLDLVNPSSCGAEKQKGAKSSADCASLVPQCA
RGS4 block valid – RGS4 inhibitor validation | AID 492999 | shares compounds with RGS4 block | calcium response, % at 10 µM | HEK293 M3R/RGS4, carbachol calcium Fluo-4 fluorescence; carbachol added at its EC20; 0 = buffer wells, 100 = carbachol control | 65% of 1,700 active;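 active = duplicate-averaged calcium response above the buffer-only control mean plus 5 SD of those controls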;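 note: integrated fluorescence ratio F max minus min over baseline F0; higher response in RGS4-induced cells means RGS4 inhibition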
M3R Ca ctr – checks RGS4 inhibitor effects in non-induced HEK293 M3R cells; shares compounds with RGS4 block; AID 493000; carbachol calcium Fluo-4; submaximal (EC20) carbachol stimulus; buffer wells 0%, carbachol control wells 100%; activity (percent), % at 10 µM; 20% of 1,900 active; call rule not given here;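 note: RGS4 induction absent so cells express M3R without RGS4; higher means more calcium signal and flags a non-specific hit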
RGS4 inh ctr2 – second RGS4 inhibitor counter-screen in uninduced cells lacking carbachol | shares compounds with RGS4 block | HEK293 M3R/RGS4 non-induced, Fluo-4 calcium, no carbachol; normalised: buffer wells 0%, carbachol wells 100% | calcium response (agonist-mode artifact), % at 10 µM | 22% of 1,900 active;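 active = duplicate-averaged calcium rise in uninduced cells above buffer wells' mean plus 5 SD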
MrgX1 ag confirm – human MrgX1 agonism, re-confirmation screen; shares compounds with MrgX1 agonist; MrgX1-HEK293, Fluo-4 calcium fluorescence, FDSS; activation, % at 10 µM; 78% of 600 active;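 active = calcium signal rise, corrected for plate position, at least 3 library SD high, with starting brightness within 5 such deviations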
MrgX1 ant reconf – confirmation of human MrgX1 receptor antagonists; shares compounds with MrgX1 antag; MrgX1-HEK293, BAM8-22 calcium flux, Fluo-4; stronger effect = lower value; remaining BAM8-22 calcium response % of control (stronger effect = lower value), % at 10 µM; 19% of 2,300 active; AID 602420;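 active = remaining agonist calcium response no higher than 100% minus 3 SD of agonist-only control wells, with starting fluorescence near control levels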;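 note: agonist BAM8-22 given at a near maximal EC90 to ECmax level; peak minus minimum fluorescence divided by baseline after agonist addition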
HEK293 Ca flux – activity in parental HEK293 cells lacking MrgX1. Fluo-4 calcium fluorescence, FDSS. AID 624111. 2% of 4,000 active. fluorescence ratio F(max-min)/F0 at 10 µM. shares compounds with MrgX1 antag;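 active = duplicate-averaged calcium fluorescence ratio at least three times the standard deviation of buffer wells, a nonspecific response in parental cells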
HEK293 Ca counter – activity in parental HEK293 cells without MrgX1. shares compounds with MrgX1 antag. AID 624114. fluorescence ratio F(max-min)/F0 at 10 µM. 0.4% of 4,000 active. parental HEK293 calcium flux, Fluo-4 fluorescence ratio; stronger effect = higher value;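 active = calcium fluorescence ratio, averaged over duplicates, at least 3 SD of the buffer-well ratio, meaning a nonspecific response in receptor-free cells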;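 note: untransfected parental HEK293 lacking MrgX1 used as counterscreen for MrgX1 allosteric activators; fluorescence change taken during the second addition on a kinetic imager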
HEK293 Ca cntr2 – counter-screen for MrgX1 activators: effect in parental HEK293 cells; fluorescence ratio F(max-min)/F0 at 10 µM; AID 624115; 8.7% of 4,000 active; shares compounds with MrgX1 antag; Fluo-4 calcium fluorescence (FDSS); stronger effect = higher value;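 active = calcium fluorescence ratio at least three times the spread of buffer wells, meaning a non-specific response in parental cells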
Numbers without * were called inactive.

How did COc1cc(C2(c3ccc(O)c(OC)c3)C(=O)Nc3c(C)cc(Br)cc32)ccc1O do in these assays?
MrgX1 agonist: inactive; MrgX1 antag: -4.6*; RGS4 pot: inactive; MrgX1 PAM: inactive; RGS4 block: 12*; RGS4 block valid: 43%*; M3R Ca ctr: inactive; RGS4 inh ctr2: 25%*; MrgX1 ant reconf: 83%*; HEK293 Ca flux: inactive; HEK293 Ca counter: inactive; HEK293 Ca cntr2: inactive

How did CCOC(=O)c1c(-c2ccc(C)o2)csc1NC(=O)CSc1nnc(C)s1 do in these assays?
MrgX1 agonist: inactive; MrgX1 antag: inactive; RGS4 pot: inactive; MrgX1 PAM: inactive; RGS4 block: inactive; RGS4 block valid: inactive; M3R Ca ctr: inactive; RGS4 inh ctr2: inactive

How did Cc1cc(NCc2ccccn2)n2ncc(-c3ccc(Cl)cc3)c2n1 do in these assays?
MrgX1 agonist: inactive; MrgX1 antag: inactive; RGS4 pot: inactive; MrgX1 PAM: inactive; RGS4 block: inactive

What do the screens show for `CCCCN(C)c1nc(-c2ccco2)c2c(c1C#N)CC(C)(C)OC2`?
MrgX1 agonist: 28*; MrgX1 antag: inactive; RGS4 pot: inactive; MrgX1 PAM: inactive; RGS4 block: 7.2*; RGS4 block valid: inactive; M3R Ca ctr: inactive; RGS4 inh ctr2: 34%*; MrgX1 ag confirm: 84%*; HEK293 Ca flux: inactive; HEK293 Ca counter: inactive; HEK293 Ca cntr2: inactive

Results for COc1cccc(-c2nc3ccc(C(=O)NC(C)Cc4cccnc4)cc3o2)c1 (configuration not stated) ?
MrgX1 agonist: inactive; MrgX1 antag: inactive; RGS4 pot: inactive; MrgX1 PAM: inactive; RGS4 block: inactive

Results for COC(CNC(=O)CNC(=S)N(Cc1ccccc1)Cc1cccnc1)OC ?
MrgX1 agonist: inactive; MrgX1 antag: inactive; RGS4 pot: inactive; MrgX1 PAM: inactive; RGS4 block: inactive

What do the screens show for `COc1cc(/C=C2\C(=O)ON=C2c2ccccc2)cc(Br)c1O`?
MrgX1 agonist: 78*; MrgX1 antag: inactive; RGS4 pot: inactive; MrgX1 PAM: inactive; RGS4 block: 4.7*; RGS4 block valid: 9.5%*; M3R Ca ctr: inactive; RGS4 inh ctr2: 281%*; MrgX1 ag confirm: inactive; HEK293 Ca flux: inactive; HEK293 Ca counter: inactive; HEK293 Ca cntr2: inactive
